Measurements as given in ChEMBL document CHEMBL1157108, “Rapid structural identification of cytotoxic bufadienolide sulfates in toad venom from Bufo melanosticus by LC-DAD-MS(n) and LC-SPE-NMR” (J Nat Prod, 2010).
pIC50: −log10 of the molar value.

Experiments:
B16-F10 = assay: Growth inhibition of mouse B16F10 cells after 72 hrs by MTT assay; type: functional, cell-based; details: B16-F10, 72 h
In short: (§1)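 Cells seeded at 10 000 to 40 000 cells/mL (cell-type dependent) and allowed 24 h to plate, then grown 72 h with or without compound. Culture in RPMI with 10% heat-inactivated FCS, 4 mM glutamine, gentamicin and penicillin-streptomycin. Living cells reduce MTT to formazan, read at 570 nm against a 630 nm reference. IC50 reported as mean ± SD.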

A549 = assay: Growth inhibition of human A549 cells after 72 hrs by MTT assay; type: functional, cell-based; details: A549, 72 h; in short: as §1
[1] = Growth inhibition of human Hs683 cells after 72 hrs by MTT assay; type: functional, cell-based; details: Hs 683, 72 h; in short: as §1
CT26 = assay: Growth inhibition of mouse CT26 cells after 72 hrs by MTT assay; type: functional, cell-based; details: CT26, 72 h; in short: as §1
MCF7 = assay: Growth inhibition of human MCF7 cells after 72 hrs by MTT assay; type: functional, cell-based; details: MCF7, 72 h; in short: as §1
[2] = Growth inhibition of human U373 cells after 72 hrs by MTT assay; type: functional, cell-based, U-373MG ATCC; details: U373 MG; in short: as §1

Row | Compound | pIC50 (B16-F10) | pIC50 (A549) | pIC50 [1] | pIC50 (CT26) | pIC50 (MCF7) | pIC50 [2]
1 | C[C@]12CC[C@H]3[C@@H](CC[C@]4(O)C[C@@H](OS(=O)(=O)O)CC[C@]34C=O)[C@@]1(O)CC[C@@H]2c1ccc(=O)oc1 | < 5.00 | 7.35 | 7.01 | < 5.00 | 6.29 | 6.40
2 | C[C@]12CC[C@H](OS(=O)(=O)O)C[C@@]1(O)CC[C@@H]1[C@@H]2CC[C@]2(C)[C@@H](c3ccc(=O)oc3)CC[C@]12O | < 5.00 | 7.44 | 8.15 | < 5.00 | 5.80 | 7.29
3 | C[C@]12CC[C@H](OS(=O)(=O)O)C[C@H]1CC[C@@H]1[C@@H]2CC[C@]2(C)[C@@H](c3ccc(=O)oc3)[C@@H](O)C[C@]12O | < 5.00 | 6.33 | 6.75 | < 5.00 | 5.48 | 6.28
4 | C[C@]12CC[C@H]3[C@@H](CC[C@]4(O)C[C@@H](OS(=O)(=O)O)CC[C@]34CO)[C@@]1(O)CC[C@@H]2c1ccc(=O)oc1 | < 5.00 | 7.10 | 7.30 | < 5.00 | 6.92 | 6.49
5 | C[C@@H]1O[C@@H](O[C@H]2CC[C@]3(C=O)[C@H]4CC[C@]5(C)[C@@H](c6ccc(=O)oc6)CC[C@]5(O)[C@@H]4CC[C@]3(O)C2)[C@H](O)[C@H](O)[C@H]1O[C@@H]1O[C@H](CO)[C@@H](O)[C@H](O)[C@H]1O [HELLEBRIN] | < 5.00 | 7.80 | 8.15 | < 5.00 | 7.09 | 7.31
6 | CC(=O)O[C@H]1C[C@]2(O)[C@@H]3CC[C@@H]4C[C@@H](O)CC[C@]4(C)[C@H]3[C@H](O)C(=O)[C@]2(C)[C@H]1c1ccc(=O)oc1 | < 5.00 | 5.87 | 6.34 | < 5.00 | 5.65 | 6.06
7 | C[C@]12CC[C@H]3[C@@H](CC[C@@H]4C[C@@H](OS(=O)(=O)O)CC[C@@]43CO)[C@@]1(O)CC[C@@H]2c1ccc(=O)oc1 | < 5.00 | 8.30 | 7.09 | < 5.00 | 6.82 | 7.92
